Drawing on ChEMBL document CHEMBL5634162, “Cyclohexylalanine-Containing α-Helical Amphipathic Peptide Targets Cardiolipin, Rescuing Mitochondrial Dysfunction in Kidney Injury” (J Med Chem, 2024), this text covers Activity, Drug uptake and inhibition for one compound.

The test system of series [1] is Mus musculus. The series can be described thus: Protection against […] C57BL/6 mouse model assessed as increase in ATP6 mRNA level at 1 mg/kg, ip administered thrice a week prior to induction of bilateral ischemia-reperfusion injury measured after 6 days by qPCR analysis. It is filed as functional, organism-based. Particulars: time 6.0 day.

The subject of series [2] is Epithelial cell. The series can be described thus: Reversal of H2O2-induced p16 mRNA level in human tubular epithelial cells at 10 to 100 nM by qPCR analysis. It is filed as functional, cell-based. Particulars: dose 10-100 nM.
For series [3], the system named is Epithelial cell. Briefly: Induction of H2O2-reduced ATP production in human tubular epithelial cells at 10 to 20 nM incubated for 3 hrs followed by H2O2 measured after 1 hr by fluorescene based analysis. The class given is functional. Particulars: dose 10-20 nM, time 4.0 hrs.
A short description of series [4]: Drug localization in lysosomes of human HeLa cells expressing endosome markers at 100 nM incubated for 3 hrs by LysoTracker probe based analysis. Particulars: 0.1 µM. It is filed as ADME, subcellular, Lysosome. In short, it runs like this:
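HeLa cells expressing early-endosome GFP marker (16 h) given TAMRA-labelled peptide 100 nM for 3 h plus LysoTracker 50 nM; confocal imaging with Pearson correlation.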

Series [5] relates to HeLa. The series can be described thus: Inhibition of H2O2-induced intracellular ROS level in human HeLa cells at EC50 incubated for […] followed by H2O2 addition measured for 10 mins by H2DCFDA probe based analysis. Particulars: time 220.0 min. It is filed as functional, cell-based.
In series [6] the test system is Mus musculus. Briefly: Protection against […] C57BL/6 mouse model assessed as reduction in serum BUN level at 1 mg/kg, ip administered thrice a week prior to induction of bilateral ischemia-reperfusion injury measured after 6 days. It is filed as functional, organism-based. Particulars: time 6.0 day.
Series [7] in a line: Drug localization in mitochondria of human tubular epithelial cells upto 100 nM by MitoTracker probe based assay. It is filed as ADME. Particulars: epithelial cell, 0.1 µM.
Series [8] relates to Mus musculus. Briefly: Protection against […] C57BL/6 mouse model assessed as increase in SOD-1 level at 1 mg/kg, ip administered thrice a week prior to induction of bilateral ischemia-reperfusion injury measured after 6 days by IHC analysis. The class given is functional, organism-based. Particulars: time 6.0 day.
Series [9] has as its system Mus musculus. The series can be described thus: Protection against colistin-induced nephrotoxicity in C57BL/6 mouse model assessed as reduction in blood BUN level at 1 mg/kg, ip administered once every other day measured upto 7 days. Particulars: time <= 7.0 day. It is filed as functional, organism-based. In short, it runs like this: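 Male C57BL/6 mice, 7 weeks: colistin 20 mg/kg sc daily for 7 days, peptide 1 mg/kg ip every other day, n = 5 per group. BUN by autoanalyzer and creatinine by modified Jaffe reaction after 7 days; mean ± SEM.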

Series [10] has as its system Mus musculus. Briefly: Protection against colistin-induced nephrotoxicity in C57BL/6 mouse model assessed as appearance of cristae formation in mitochondria of kidney at 1 mg/kg, ip administered once every other day measured after 7 days by TEM analysis. Particulars: time 7.0 day. The class given is functional, organism-based. In short, it runs like this: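 Male C57BL/6 mice, 7 weeks, given colistin 20 mg/kg sc daily for 7 days with peptide 1 mg/kg ip once every other day, n = 5 per group; kidney mitochondria examined by TEM.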

Series [11] relates to Mus musculus. Briefly: Protection against […] C57BL/6 mouse model assessed as decrease in serum BUN level at 1 mg/kg, ip measured after 23 hrs. It is filed as functional, organism-based.
In series [12] the test system is Epithelial cell. The series can be described thus: Induction of antimycin A-reduced ATP production in human tubular epithelial cells at 10 to 20 nM incubated for 3 hrs followed by antimycin A addition by fluorescene based analysis. The class given is functional. Particulars: dose 10-20 nM.
The subject of series [13] is HeLa. The series can be described thus: Induction of H2O2-reduced mitochondrial membrane potential in human HeLa cells incubated for 3 hrs followed by H2O2 addition for 1 hr by fluorescence based analysis. It is filed as functional, cell-based. Particulars: dose 10-30 nM, time 4.0 hrs. An outline of the steps: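 HeLa cells given peptide 3 h then 1 mM H2O2 for 1 h; TMRE 600 nM for 15 min, washed, fluorescence read in HBSS at 37 °C (Ex/Em 525/575 nm).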

Series [14] can be described thus: Drug localization in mitochondria of human HeLa cells at EC50 incubated for 3 hrs by fluorescence based assay. It is filed as ADME.
Series [15] has as its system Mus musculus. The series can be described thus: Protection against […] C57BL/6 mouse model assessed as increase in SOD-1 mRNA level at 1 mg/kg, ip administered thrice a week prior to induction of bilateral ischemia-reperfusion injury measured after 6 days by qPCR analysis. The class given is functional, organism-based. Particulars: time 6.0 day.

Series [16] concerns Epithelial cell. The series can be described thus: Reversal of H2O2-induced mitochondrial dysfunction in human tubular epithelial cells assessed as increase in ECAR level measured for 40 to 60 mins by Seahorse assay. The class given is functional, cell-based. Particulars: dose 10-50 nM, time 40-60 min. In short, it runs like this:
(§1)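 hTECs were exposed to H2O2 with peptide at 10 or 50 nM (n = 6 per group), then run on a Seahorse XFe96. OCR was read after sequential 2 μM oligomycin, 1 μM FCCP, and 0.5 μM rotenone/antimycin A. ECAR was read after 10 mM glucose, 1 μM oligomycin and 50 mM 2-DG. Glycolytic proton efflux rate was taken as glycoATP production rate.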

Series [17] deals with Mus musculus. The series can be described thus: Protection against colistin-induced nephrotoxicity in C57BL/6 mouse model assessed as increase in SOD-1 level at 1 mg/kg, ip administered once every other day measured after 7 days by IHC analysis. The class given is functional, organism-based. Particulars: time 7.0 day. In short, it runs like this: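 Male C57BL/6 mice, 7 weeks: colistin 20 mg/kg sc daily for 7 days, peptide 1 mg/kg ip once every other day, n = 5 per group. Day-7 kidney sections, citrate antigen retrieval, immunohistochemistry with HRP polymer secondary and hematoxylin counterstain; PAS and Masson's trichrome for damage.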

The test system of series [18] is Mus musculus. Briefly: Protection against colistin-induced nephrotoxicity in C57BL/6 mouse model assessed as reduction in renal fibrosis at 1 mg/kg, ip administered once every other day measured after 7 days by […] analysis. It is filed as functional, organism-based. Particulars: time 7.0 day. An outline of the steps:
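Seven-week-old male C57BL/6 mice got colistin 20 mg/kg SC daily for 7 days plus peptide 1 mg/kg intraperitoneally every other day; groups of n = 5 (control, colistin, colistin + peptide). Kidneys were taken at day 7. Cytochrome C was detected by immunohistochemistry (citrate antigen retrieval, HRP-polymer detection, hematoxylin counterstain). Sections were also stained with PAS and Masson's trichrome to score histologic damage and fibrosis.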

For series [19], the system named is Epithelial cell. Briefly: Induction of H2O2-reduced mitochondrial membrane potential in human tubular epithelial cells at 20 to 60 nM pretreated for 3 hrs followed by H2O2 addition measured after 30 mins by fluorescence based analysis. Particulars: dose 20-60 nM. It is filed as functional. In short, it runs like this:
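hTECs given peptide 3 h then H2O2 1 mM for 30 min; TMRE 600 nM for 15 min, washed, HBSS, plate reader at 37 °C (Ex/Em 525/575 nm).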

For series [20], the system named is Epithelial cell. Briefly: Reversal of H2O2-induced mitochondrial dysfunction in human tubular epithelial cells assessed as increase in OCR level measured for 40 to 60 mins by Seahorse assay. The class given is functional, cell-based. Particulars: dose 10-50 nM, time 40-60 min. In short, it runs like this: as §1
Series [21] in a line: Drug localization in CCCP-damaged mitochondria of human HeLa cells at 100 nM incubated for 3 hrs by NAO probe based assay. The class given is ADME. Particulars: 0.1 µM. In short, it runs like this: (§2)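 HeLa cells given TAMRA-labelled peptide 100 nM for 3 h and cardiolipin stained with NAO (100 nM, 1 h), with or without 20 μM CCCP for 30 min; LysoTracker 50 nM. Confocal images, Pearson r from five independent images (63×) per condition.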

Series [22] deals with Epithelial cell. Briefly: Reversal of H2O2-induced p21 mRNA level in human tubular epithelial cells at 10 to 100 nM by qPCR analysis. The class given is functional, cell-based. Particulars: dose 10-100 nM.
Series [23] can be described thus: Drug localization in lysosomes of human HeLa cells at 100 nM incubated for 3 hrs in presence of CCCP by NAO probe based analysis. It is filed as ADME, subcellular, Lysosome. Particulars: 0.1 µM. In short, it runs like this: as §2

The source made the active and inactive calls. No cut-off for these calls is given here. Where a SMILES comes first, the peptide text is derived from it. Bridges are numbered along the chain shown (N, C = ends). Roman numbers before positions name the chains, in order. [ ]: non-standard residue; d: D form. The star is where a group is joined. 5TAMRA = CN(C)c1ccc2c(c1)Oc1cc(N(C)C)ccc1C21OC(=O)c2cc(C(=O)*)ccc21; Cha = N[C@@H](CC1CCCCC1)C(=O)O

As to `CC(=O)N[C@@H](CC1CCCCC1)C(=O)N[C@H]1CSSC[C@@H](C(=O)N[C@@H](CCCNC(=N)N)C(N)=O)NC(=O)[C@H](CC2CCCCC2)NC(=O)[C@H](CCCNC(=N)N)NC(=O)[C@H](CCCNC(=N)N)NC(=O)[C@H](CC2CCCCC2)NC(=O)[C@H](CC(C)C)NC(=O)[C@H](CCCNC(=N)N)NC(=O)[C@@H](NC(=O)[C@H](CC2CCCCC2)NC(=O)c2ccc3c(c2)C(=O)OC32c3ccc(N(C)C)cc3Oc3cc(N(C)C)ccc32)CSSC[C@@H](C(=O)N[C@@H](CCCNC(=N)N)C(N)=O)NC(=O)[C@H](CC2CCCCC2)NC(=O)[C@H](CCCNC(=N)N)NC(=O)[C@H](CCCNC(=N)N)NC(=O)[C@H](CC2CCCCC2)NC(=O)[C@H](CC(C)C)NC(=O)[C@H](CCCNC(=N)N)NC1=O` (I: Ac-[Cha]CRL[Cha]RR[Cha]CR-NH2 / II: 5TAMRA-[Cha]CRL[Cha]RR[Cha]CR-NH2; disulfide I:2-II:9, I:9-II:2), the outcome in [1], in series [2], in series [3], in [6], in series [8] and in [9] was Active. Also, the result in series [10], in [11], in [12], in series [15], in [17] and in series [18] was Active. Further, the result in [19] and in series [22] was Active. Moreover, the Drug uptake result in [4] was “Active”; in series [7], “Active”; in [14] it was 53%; in series [21] it was “Active”; in [23] it was “Active”. The inhibition entry in [5] is “Active”. Moreover, the Activity result in series [13], in [16] and in series [20] was “Dose-Dependent Effect” in each case.
